Results published in ChEMBL document CHEMBL1148164, “Cytotoxicity of artemisinin-related endoperoxides to Ehrlich ascites tumor cells” (J Nat Prod, 1993).

Assays:
[1] = Cytotoxicity against mouse EAC after 3 days by MTT assay; format: functional, cell-based; details: Ehrlich, 72 h
Procedure, shortened: (§1)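 Exponentially growing EAT cells (>95% trypan-blue viable; RPMI 1640, 10% heat-inactivated FCS) at 400 cells/well were exposed to compounds for 2 h at 37°, 5% CO2 (final DMSO 0.25%). Cells were washed 3×, then grown 3 days. MTT (5 mg/ml in PBS) was added for 3 h 45 min, formazan was dissolved in DMSO, and A520 was read. Survival is relative to untreated, medium-blank corrected. Three separate experiments.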

[2] = Cell cycle arrest in mouse EAC assessed as accumulation at S phase by FACS analysis; format: functional, cell-based; set-up: concentration or dose not given beside the values; details: Ehrlich
[3] = Cytotoxicity against mouse EAC at >175 uM after 3 days by MTT assay; format: functional, Ehrlich; procedure, shortened: as §1
[4] = Cytotoxicity against mouse EAC at >500 uM after 3 days by MTT assay; format: functional, Ehrlich; procedure, shortened: as §1
[5] = Cytotoxicity against mouse EAC at >50 uM after 3 days by MTT assay; format: functional, Ehrlich
Procedure, shortened: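 EAT cells grown in suspension in RPMI 1640 with 10% heat-inactivated FCS, streptomycin and penicillin, 37°, 5% CO2; exponential cells, viability >95%. 400 cells/well exposed 2 h at 37° (final DMSO 0.25%), washed 3×, regrown 3 days. MTT 3 h 45 min, formazan in DMSO, A520; survival versus untreated controls. Triplicate separate experiments, mean ± SD.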

[6] = Cytotoxicity against mouse EAC at >125 uM after 3 days by MTT assay; format: functional, Ehrlich; procedure, shortened: as §1

Row | Structure (SMILES) | IC50 [1] [µM] | IC80 [1] [µM] | Activity [2] [%] | Activity [3] [%] | Activity [4] [%] | Activity [5] [%] | Activity [6] [%]
1 | C[C@H]1[C@H](O[C@@H]2O[C@@H]3O[C@@]4(C)CC[C@H]5[C@H](C)CC[C@@H]([C@H]2C)[C@@]35OO4)O[C@@H]2O[C@@]3(C)CC[C@H]4[C@H](C)CC[C@@H]1[C@@]24OO3 | 1.4 | 2.4 | – | – | – | – | –
2 | C[C@@H]1[C@H](OCc2ccc(C(=O)O)cc2)O[C@@H]2O[C@@]3(C)CC[C@@H]4[C@@H](C)CC[C@@H]1[C@]24OO3 [ARTELINIC ACID] | 16.1 | 103 | 63 | – | – | – | –
3 | C=C1C(=O)O[C@@H]2/C=C(\C)CC/C=C(/C)C[C@@H](OC(=O)/C(=C/CO)CO)[C@@H]12 [EUPATORIOPICRIN] | 5.7 | 13.4 | – | – | – | – | –
4 | C[C@H]1[C@H](OC(=O)CCC(=O)O)O[C@@H]2O[C@@]3(C)CC[C@H]4[C@H](C)CC[C@@H]1[C@@]24OO3 [SODIUM ARESUNATE] | 19.9 | 53.6 | – | – | – | – | –
5 | C=C1[C@@H](OO)O[C@@H]2O[C@]3(C)CC[C@H]4[C@H](C)CC[C@@H]1[C@@]24OO3 [HYDROPEROXYARTEMISITENE] | 37.8 | 59.2 | – | – | – | – | –
6 | C=C(C(=O)O)[C@@H]1CC[C@@H](C)[C@@H]2CCC(C)=C[C@@H]21 [ARTEMISINIC ACID] | > 175 | > 175 | – | 100 | – | – | –
7 | C[C@@H]1CC[C@H]2[C@@H](C)C(=O)O[C@@H]3O[C@@]4(C)CC[C@@H]1[C@]32OO4 [ARTEMISININ] | 29.8 | 346 | 63 | – | – | – | –
8 | C=C1C(=O)O[C@@H]2O[C@@]3(C)CC[C@H]4[C@H](C)CC[C@@H]1[C@@]24OO3 [ARTEMISITENE] | 6.8 | 16 | – | – | – | – | –
9 | CC(=O)[C@@H]1CC[C@@H](C)[C@@H]2CC[C@@]3(C)OO[C@@]12[C@H](OC=O)O3 | 91 | 156 | – | – | – | – | –
10 | CC(C)C12C=CC(C)(CC1)OO2 (stereo not drawn) [ASCARIDOLE] | > 500 | > 500 | – | – | 74.8 | – | –
11 | CCO[C@H]1O[C@@H]2O[C@@]3(C)CC[C@H]4[C@H](C)CC[C@@H]([C@H]1C)[C@@]24OO3 [ARTEMOTIL] | 13.1 | 212 | 63 | – | – | – | –
12 | C=C1[C@@H](OOCC)O[C@@H]2O[C@]3(C)CC[C@H]4[C@H](C)CC[C@@H]1[C@@]24OO3 [ETHYLPEROXYARTEMISITENE] | 11.5 | 38.3 | – | – | – | – | –
13 | C[C@H]1[C@@H](OCc2ccc(C(=O)O)cc2)O[C@@H]2O[C@]3(C)CC[C@H]4[C@H](C)CC[C@@H]1[C@@]24OO3 [SODIUMARTELINATE] | 12.2 | 47.9 | 63 | – | – | – | –
14 | C[C@@H]1CC[C@@H]2[C@]34OO[C@](C)(CC[C@@H]13)O[C@H]4OC(=O)[C@]2(C)O | 48.7 | 125 | – | – | – | – | –
15 | C=C1C(=O)O[C@@]23[C@H]1CC[C@@H](C)[C@@H]2CC[C@@]1(C)O[C@@H]31 [ARTEANNUIN B] | 47 | > 50 | – | – | – | 44.8 | –
16 | CO[C@H]1O[C@@H]2O[C@@]3(C)CC[C@H]4[C@H](C)CC[C@@H]([C@H]1C)[C@@]24OO3 [ARTEMETHER] | 14.3 | > 125 | 63 | – | – | – | 26.7
17 | COc1cccc2c1C(=O)c1c(O)c3c(c(O)c1C2=O)C[C@@](O)(C(=O)CO)C[C@@H]3O[C@H]1C[C@H](N)[C@H](O)[C@H](C)O1 [DOXORUBICIN] | 0.35 | 1 | – | – | – | – | –
18 | CC(=O)[C@@H]1CC[C@@H](C)[C@@H]2CC[C@@]3(C)OO[C@@]12C(=O)O3 | > 175 | > 175 | – | 98.1 | – | – | –
19 | C[C@@H]1CC[C@@H]2[C@]34OO[C@@](C)(CC[C@@H]13)O[C@H]4OC(=O)[C@@]2(C)O | > 125 | > 125 | – | – | – | – | 98.8
20 | C[C@H]1[C@@H](O)O[C@@H]2O[C@@]3(C)CC[C@H]4[C@H](C)CC[C@@H]1[C@@]24OO3 [ARTENIMOL] | 83.4 | 233 | – | – | – | – | –
21 | CC1=CO[C@@H]2O[C@]3(C)CC[C@H]4[C@H](C)CC[C@@H]1[C@@]24OO3 [ANHYDRODIHYDROARTEMISININ] | 29.2 | 207 | – | – | – | – | –
